Bioassay records from PubChem.
Compounds with a hit are over-represented: about 3.7% of the library has one in this group of screens.
KCNQ1 act: potentiates or activates the human KCNQ1 potassium channel. CHO-K1 KCNQ1, thallium flux FluxOR fluorescence; stronger effect = higher value. B-score at 10 µM. 310,000 tested, 0.35% active. AID 2648;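 active = fluorescence ratio B-score, a plate-corrected score, at least three library SD, with initial intensity B-score within 5 SD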
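System: Stable KCNQ1 CHO-K1 line | Incubation: 90 min dye loading and 20 min compound exposure, both at room temperature | Measure: Ratio B score | Medium: Assay buffer for compound exposure, DMSO matched across wells | Compound dosing: Single-concentration screen | Probe or stimulus: K+/Tl+ depolarizing stimulus | Measured by: Kinetic FluxOR fluorescence, 10 s baseline plus 110 s post-stimulus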
KCNK3 block: human KCNK3 channel inhibition, primary screen; CHO-KCNK3 thallium flux, FluxOR fluorescence; stronger effect = lower value; B-score at 10 µM; 340,000 tested, 0.84% active; AID 602410;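 active = B-score under library mean minus 4 SD, starting fluorescence ratio at most library mean plus 5 SD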;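 note: more negative B-score means stronger inhibition of thallium flux through KCNK3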
Target sequence (O14649 whole entry, looked up): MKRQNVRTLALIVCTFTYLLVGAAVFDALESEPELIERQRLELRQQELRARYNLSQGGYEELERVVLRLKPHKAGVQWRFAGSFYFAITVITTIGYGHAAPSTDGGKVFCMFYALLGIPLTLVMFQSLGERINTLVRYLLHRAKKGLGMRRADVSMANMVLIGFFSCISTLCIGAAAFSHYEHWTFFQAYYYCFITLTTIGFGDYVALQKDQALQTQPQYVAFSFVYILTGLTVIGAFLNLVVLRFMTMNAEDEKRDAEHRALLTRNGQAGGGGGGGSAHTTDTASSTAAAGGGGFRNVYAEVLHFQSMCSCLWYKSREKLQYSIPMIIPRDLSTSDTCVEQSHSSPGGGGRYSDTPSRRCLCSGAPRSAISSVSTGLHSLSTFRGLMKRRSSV
KCNQ1 block: human KCNQ1 channel inhibition; P51787; CHO-K1 KCNQ1, FluxOR thallium flux fluorescence; stronger effect = higher value; B-score at 10 µM; 310,000 tested, 1.3% active; AID 2642;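 active = compounds whose thallium flux B-score, printed positive for inhibition, exceeds three library SD while starting fluorescence stays within three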;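 note: channel opened by potassium depolarization with thallium stimulus after 20 min compound exposure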
KCNK9 inh: human KCNK9 channel inhibition. 310,000 tested, 1.2% active. Q9NPC2. AID 488922. B-score at 10 µM. HEK293 KCNK9, FluxOR thallium flux fluorescence; stronger effect = lower value;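 active = ratio B-score over 3 SD below the library mean, with starting fluorescence within 5 SD of its mean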;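 note: negative B-score means less thallium flux so channel inhibition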
Kir21 inh: Kir2.1 (mouse) channel inhibition. P35561. HEK293-Kir2.1, FluxOR thallium flux fluorescence; stronger effect = lower value. B-score at 10 µM. 310,000 tested, 0.85% active;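 active = fluorescence ratio B-score at or below minus 3 SD of library scores, with starting-brightness B-score within 2 SD, cut at about -4.2 in these data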;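 note: channel flux triggered by added potassium and thallium sulfate stimulus; B-score of peak minus minimum fluorescence over baseline after thallium stimulus; more negative B-score means stronger Kir2.1 block with less thallium influx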
hERG protect: hERG (human) protection from proarrhythmic block; Q12809; CHO-hERG, FluxOR thallium flux, dofetilide IC70 present; activation (rescue from dofetilide block), less the hit threshold, % at 10 µM; 310,000 tested, 0.51% active;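 active = activation above the mean of controls blocked by dofetilide plus 5 SD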;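 note: thallium influx through hERG after potassium depolarization seen as dye fluorescence rise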
Starred values were filed as active, the others as inactive; i = inactive; / = no result given.

SMILES	KCNQ1 act	KCNK3 block	KCNQ1 block	KCNK9 inh	Kir21 inh	hERG protect
CCOc1ccc(C(=O)Nc2cccc(C(=O)O)c2)cc1Cl	i	i	i	i	-0.04	-7
CN=C(C)c1c(O)c2ccccc2oc1=O	i	i	i	i	-0.09	4.9*
COCCN(CCOC)c1nc(S(=O)(=O)c2ccc(C)cc2)c(Cl)s1	i	i	i	-7.8*	-1.2	-5
Cc1ccc(C(=O)N2CCC(C(=O)c3ccc(F)cc3)CC2)cc1	/	i	/	/	/	/
COc1cc(NC(=O)COc2cc(O)c3c(c2)OC(C)(C)CC3=O)cc(OC)c1	i	i	i	i	-0.08	-5
Cc1ccc(-c2nc3c(Cl)cc(Cl)cc3c(=O)n2O)cc1	105*	i	i	i	0.36	55*
Cc1ccc(C)c(C2=CSC3=NS(=O)(=O)CCN23)c1	i	i	i	i	-0.26	-17
Cc1c(C(=O)N2CCN(c3ccccn3)CC2)oc2c(F)cccc12	i	i	i	i	1.9	-6
O=C(Cn1c(=O)oc2ccccc21)NCCc1ccccc1Cl	i	i	i	i	-0.78	-9
Cc1ccc(NC(=O)COc2cccc(-n3cnnn3)c2)cc1S(=O)(=O)N1CCOCC1	/	i	/	/	/	/
CC1CCCN(c2ccc([N+](=O)[O-])cc2C(=O)c2ccccc2)C1 (configuration not stated)	i	i	6*	i	-2.6	-15
CC(=O)NCCNC(=O)c1cccc(NS(=O)(=O)c2ccc3c(c2)OCCO3)c1	i	i	i	i	1.4	-8
N#Cc1cccc(C#N)c1Oc1ccc(N)cc1	i	i	i	-6.8*	-0.24	-4
O=C(OCC(=O)c1ccc(Cl)s1)c1cnccn1	i	i	i	i	-0.36	-12
COc1ccc(S(=O)(=O)NCCSCc2ccco2)cc1Cl	i	i	i	i	-6.3*	-7
O=C(N/N=C1/C(=O)c2cccc3cccc1c23)c1ccc(Cl)cc1	41*	i	i	i	-1.5	53*
O=C(Nc1ccc2c(c1)OCO2)Nc1ccc2c(c1)OCO2	i	i	i	i	-1.1	-7
Cc1ccc(S(=O)(=O)N(C)C)cc1NC(=S)NC(C)CCCC(C)C (configuration not stated)	i	i	i	i	0.34	6.6*
Fc1ccc(-c2csc3ncnc(N4CCc5ccccc5C4)c23)cc1	i	i	6*	-7.1*	0.37	-13
O=C(CSCc1cnn(-c2ccccc2)c1-n1cccc1)NCc1ccccn1	i	i	i	i	-4.4*	-10
C=CCn1c(=S)[nH]c2sc3c(c2c1=O)CCC3	i	i	i	i	1.1	16*
O=C(Oc1cccc(C(=S)N2CCCCC2)c1)c1ccccc1	i	i	i	i	-0.37	-25
COc1cc(NCC(=O)Nc2cccc(S(=O)(=O)N3CCCCC3)c2)cc(OC)c1OC	/	i	/	/	/	/
CN(C)CC/C=C1\c2ccccc2COc2ccccc21	i	i	i	i	-0.01	-7
C[C@H]1CCC(=O)N([C@H](COc2ccccc2)Cc2ccccc2)CC1	i	i	i	i	-2.1	-15
SMILES	KCNQ1 act	KCNK3 block	KCNQ1 block	KCNK9 inh	Kir21 inh	hERG protect
CCn1c(C)c(C(C)=O)c(N2CCN(c3ccccc3)CC2)nc1=S	i	i	i	i	-0.88	-8
O=C(Nc1cc([N+](=O)[O-])ccc1Cl)C(Sc1ccccc1)c1ccccc1 (configuration not stated)	i	i	i	-7.1*	-2.7	-8
Cc1csc(=O)n1CC(=O)Nc1nc2ccccc2s1	/	i	/	/	/	/
N#Cc1nc(COc2ccccc2Cl)oc1N1CCCC1	i	i	i	i	-0.32	-4
COc1cccc(C(C[N+](=O)[O-])c2c(C)[nH]n(-c3ccccc3)c2=O)c1 (configuration not stated)	i	i	8*	i	-13*	-22
CCOc1ccccc1NC(=O)COC(=O)c1c[nH]c2ccccc12	/	i	/	/	/	/
CC(C)N(C(=S)NC1CCCCC1)c1ccccc1	i	/	i	i	-2.6	-21
CCOc1ccc(NC(=S)NC(=O)c2c(Cl)cnn2CC)c([N+](=O)[O-])c1	i	i	i	i	0.53	-1
CCn1c(SCC(=O)Nc2nc(-c3ccc(C)cc3)cs2)nnc1-c1ccccc1	i	i	i	i	-0.01	-4
CC1(C)CC(=O)C=C(c2cccc3c2oc2ccccc23)C1	i	i	6*	i	0.86	-8
O=Cc1cc(N=Nc2ccccc2Cl)ccc1O	11*	i	i	i	0.99	-20
Cc1ccccc1NC(=O)CON=C(N)c1ccccc1	/	i	/	/	/	/
Cc1ccc(Cl)cc1NC(=S)N(Cc1cccnc1)Cc1ccccc1Cl	i	i	6*	i	-0.33	-3
CC(/C=N/n1c(-c2cc(C)[nH]n2)n[nH]c1=S)=C\c1ccco1	i	i	i	i	0.07	-7
CSc1ncccc1C(=O)NC1CC(C)(C)Cc2c1cnn2-c1ccccc1C (configuration not stated)	i	i	i	i	-1.4	-13
O=C(Nc1cccc(Cl)c1)c1cccc(N2C(=O)C3CC=CCC3C2=O)c1 (configuration not stated)	i	i	i	i	-0.13	-1
CCN(CCO)C(=O)c1ccc2nc(Cc3ccc(OC)cc3)oc2c1	i	i	i	i	1.6	-6
O=S(=O)(c1ccccc1)N1CCN(Cc2cccc(Br)c2)CC1	i	i	i	i	1.2	-6
CCCc1c(OCCCOc2ccc(OCC(=O)O)cc2)ccc(C(C)=O)c1O	/	i	/	/	/	/
Cc1ccc(-n2c(C)cc(C(=O)Cn3nc(C(=O)O)c4ccccc4c3=O)c2C)cc1	i	i	i	i	-2.6	-6
COc1ccc(-c2c[n+](CC(=O)OC3CC(C)CCC3C(C)C)c3n2CCC3)cc1 (configuration not stated)	i	i	i	i	-5.2*	-20
CC(C)(C)c1ccc(CN(Cc2ccccc2)C(c2ccccn2)c2nnnn2C(C)(C)C)cc1 (configuration not stated)	i	i	i	-7.4*	-0.78	-8
O=[N+]([O-])c1ccc(N(c2ccccc2)c2ccccc2)cc1	i	i	9*	i	0.49	-25
O=C(Nc1ccc(S(=O)(=O)N2CCCC2)cc1)c1ccc([N+](=O)[O-])cc1	i	i	i	i	-0.06	-4
CC1C/C(=C/c2cccs2)C(=O)/C(=C/c2cccs2)C1 (configuration not stated)	i	i	i	-7.4*	-0.07	-16
